Tests used:
[1] = Inhibition of recombinant human IL2R/IL2-induced mouse 32D-beta cell proliferation preincubated for 30 mins with protein followed by cell addition measured after 2.5 days by Alamar blue reduction assay
Procedure, shortened: (§1)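 32Dβ cells (IL-2Rβ/γ) were starved 4 h without cytokine, then 1 × 10^4 cells were cultured 2.5 days with 100 pM RLI or 1.5 nM IL-2. The cytokine was preincubated 30 min with fixed or increasing compound concentrations or vehicle (culture medium, DMSO 0.1% final). Alamar blue was added for 6 h at 37 °C, with fluorescence read at ex 560/em 590 nm. Tested in triplicate; IC50 is the mean of ≥2 independent assays.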

IL15-IL15 receptor [2] = target: IL15-IL15 receptor (Homo sapiens, UniProt P40933); test: Inhibition of IL15R/IL15 interaction in human NK92 cells assessed as reduction of IL15-induced STAT5 phosphorylation preincubated for 30 mins with IL15 followed by cell addition measured after 1 hr by AlphaScreen assay; type: cell-based
Chain of IL15-IL15 receptor (Homo sapiens, UniProt P40933) (P40933 whole entry): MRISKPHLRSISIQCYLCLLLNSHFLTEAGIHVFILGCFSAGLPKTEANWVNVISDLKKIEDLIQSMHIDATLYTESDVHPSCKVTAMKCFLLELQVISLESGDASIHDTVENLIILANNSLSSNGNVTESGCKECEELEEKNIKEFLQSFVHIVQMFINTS
Chain of IL15-IL15 receptor (Homo sapiens, UniProt P40933) (Q13261 whole entry, further chain): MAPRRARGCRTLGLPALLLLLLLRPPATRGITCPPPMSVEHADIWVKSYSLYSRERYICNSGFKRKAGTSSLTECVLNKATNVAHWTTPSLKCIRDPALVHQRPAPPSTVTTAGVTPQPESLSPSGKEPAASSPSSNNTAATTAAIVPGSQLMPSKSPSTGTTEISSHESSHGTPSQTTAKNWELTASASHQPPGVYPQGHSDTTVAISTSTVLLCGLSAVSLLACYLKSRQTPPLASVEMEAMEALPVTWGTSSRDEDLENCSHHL
Procedure, shortened: (§2)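 NK-92 cells were washed and serum-starved overnight, then 2 × 10^5 cells were stimulated at 37 °C for 1 h with IL-15 (50 pM fixed) or IL-2. The cytokine had been preincubated 30 min with increasing compound concentrations or vehicle (PBS, BSA 0.1%, DMSO 0.6% final). Cells were lysed and p-Stat5 read by AlphaScreen SureFire. Duplicates, ≥3 independent experiments. Result is % reduction of the cytokine p-Stat5 response.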

[3] = Inhibition of IL2R/IL2 interaction in human NK92 cells assessed as reduction IL2-induced STAT5 phosphorylation preincubated for 30 mins with IL2 followed by cell addition measured after 1 hr by AlphaScreen assay; type: cell-based; procedure, shortened: as §2
Interleukin-15 = Interleukin-15 (Homo sapiens, UniProt P40933); test: Binding affinity to recombinant human IL-15 by SPR assay
Chain of Interleukin-15 (P40933 whole entry): as the sequence (P40933 whole entry) above
Procedure, shortened: (§3)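 SPR on a BIAcore 3000 at 25 °C. Recombinant IL-15, RLI or IL-2 was amine-coupled to CM5 chips, and compounds were flowed over at 100 μM or at increasing concentrations (3.125–100 μM) in PBS or 1% or 5% DMSO. Binding was read as the change in RU, and Kd was derived from direct interaction.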

Interleukin-2 = Interleukin-2 (Homo sapiens, UniProt P60568); test: Binding affinity to recombinant human IL-2 by SPR assay; procedure, shortened: as §3
Chain of Interleukin-2 (P60568 whole entry, the tested form may be a part): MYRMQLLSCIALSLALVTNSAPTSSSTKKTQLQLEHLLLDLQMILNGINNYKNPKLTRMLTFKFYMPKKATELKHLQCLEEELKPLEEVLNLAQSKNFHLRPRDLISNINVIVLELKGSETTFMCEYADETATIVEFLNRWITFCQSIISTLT

IL15-IL15 receptor [4] = target: IL15-IL15 receptor (Homo sapiens, UniProt P40933+Q13261); test: Inhibition of human IL-15Ralpha-sushi domain/human IL-15-induced mouse 32D-beta cell proliferation preincubated for 30 mins with protein followed by cell addition measured after 2.5 days by Alamar blue reduction assay; procedure, shortened: as §1
Chain of IL15-IL15 receptor (Homo sapiens, UniProt P40933+Q13261) (P40933 whole entry, the tested form may be a part): as the sequence (P40933 whole entry) above
Chain of IL15-IL15 receptor (Homo sapiens, UniProt P40933+Q13261) (Q13261 whole entry, the tested form may be a part): as the sequence (Q13261 whole entry, further chain) above

IC50 (IL15-IL15 receptor [2])	IC50 [3]	SMILES	IC50 ([1]; Homo sapiens, read-out: IC50)	other results
–	–	Cn1c(Cc2nn(C)c(=O)c3ccccc23)nnc1SCCCCCCCC(=O)Nc1ccc(O)cc1	> 30000 nM	–
–	–	Cn1c(Cc2nn(C)c(=O)c3ccccc23)nnc1SCCCC(=O)Nc1ccc(Cl)cc1Cl	11200 nM	–
–	–	CN(C(=O)CSc1nnc(Cc2nn(C)c(=O)c3ccccc23)n1C)c1ccc(Cl)cc1Cl	–	IC50 [1]: Not Active
–	–	Cn1c(Cc2nn(C)c(=O)c3ccccc23)nnc1S(=O)(=O)CCCCCCCC(=O)Nc1ccc(Br)cc1Br	1600 nM	–
142 nM	159 nM	Cn1c(Cc2nn(C)c(=O)c3ccccc23)nnc1SCCCCCCCCCCC(=O)Nc1ccc(Cl)cc1Cl	4400 nM	–
210 nM	152 nM	Cn1c(Cc2nn(C)c(=O)c3ccccc23)nnc1SCCCCCCCC(=O)NC12CC3CC(CC(C3)C1)C2	1800 nM	Kd (Interleukin-15): 78000 nM
205 nM	162 nM	COc1ccc(NC(=O)CCCCCCCSc2nnc(Cc3nn(C)c(=O)c4ccccc34)n2C)c(OC)c1	900 nM	Kd (Interleukin-15): 19600 nM; Kd (Interleukin-2): 27600 nM
–	–	Cn1c(Cc2nn(C)c(=O)c3ccccc23)nnc1SCCCCCCCC(=O)Nc1ccc(I)cc1	800 nM	–
124 nM	59 nM	Cn1c(Cc2nn(C)c(=O)c3ccccc23)nnc1SCCCCCCCCCCC(=O)NC12CC3CC(CC(C3)C1)C2	4900 nM	Kd (Interleukin-15): 16000 nM
93 nM	89 nM	CC(C)Oc1ccc(NC(=O)CCCCCCCSc2nnc(Cc3nn(C)c(=O)c4ccccc34)n2C)cc1	600 nM	Kd (Interleukin-15): 20900 nM
55 nM	58 nM	CC(C)COc1ccc(NC(=O)CCCCCCCSc2nnc(Cc3nn(C)c(=O)c4ccccc34)n2C)cc1	3000 nM	Kd (Interleukin-15): 25000 nM
–	–	Cn1c(Cc2nn(C)c(=O)c3ccccc23)nnc1SCc1cn(C23CC4CC(CC(C4)C2)C3)nn1	30000 nM	–
–	–	CN(C(=O)CCCCCCCSc1nnc(Cc2nn(C)c(=O)c3ccccc23)n1C)c1ccc(Cl)cc1Cl	8400 nM	–
–	–	CCOC(=O)c1cccc(NC(=O)CSc2nnc(Cc3nn(C)c(=O)c4ccccc34)n2C)c1	–	IC50 [1]: Not Active; IC50 (IL15-IL15 receptor [4]): Not Active
110 nM	76 nM	Cn1c(Cc2nn(C)c(=O)c3ccccc23)nnc1SCCCCCCCC(=O)Nc1ccc(F)cc1F	1000 nM	–
–	–	CC(C)Oc1ccc(NC(=O)CSc2nnc(Cc3nn(C)c(=O)c4ccccc34)n2C)cc1	> 30000 nM	–
–	–	Cn1c(Cc2nn(C)c(=O)c3ccccc23)nnc1SCCCCCC(=O)Nc1ccc(Cl)cc1Cl	9800 nM	–
–	–	Cn1c(Cc2nn(C)c(=O)c3ccccc23)nnc1SCCCCCCCCCC(=O)Nc1ccc(Cl)cc1Cl	1600 nM	–
–	–	Cn1c(Cc2nn(C)c(=O)c3ccccc23)nnc1SCCCCCCCC(=O)Nc1ccc(Cl)cc1	800 nM	–
–	–	COc1ccc(NC(=O)CSc2nnc(Cc3nn(C)c(=O)c4ccccc34)n2C)cc1	–	IC50 [1]: Not Active; IC50 (IL15-IL15 receptor [4]): Not Active
–	–	CCCCCCCCCCSc1nnc(Cc2nn(C)c(=O)c3ccccc23)n1C	10000 nM	–
–	–	Cn1c(Cc2nn(C)c(=O)c3ccccc23)nnc1SCC(=O)Nc1cccc(C(=O)O)c1	–	IC50 [1]: Not Active; IC50 (IL15-IL15 receptor [4]): Not Active
–	–	Cn1c(Cc2nn(C)c(=O)c3ccccc23)nnc1SCCCCCCCCCCCCCCCC(=O)Nc1ccc(Cl)cc1Cl	4600 nM	–
92 nM	83 nM	Cn1c(Cc2nn(C)c(=O)c3ccccc23)nnc1SCCCCCCCC(=O)Nc1ccc(Br)cc1Br	1300 nM	Kd (Interleukin-15): 11600 nM; Kd (Interleukin-2): 10000 nM

IC50 (IL15-IL15 receptor [2])	IC50 [3]	SMILES	IC50 ([1]; Homo sapiens, read-out: IC50)	other results
–	–	Cn1c(Cc2nn(C)c(=O)c3ccccc23)nnc1SCC(=O)Nc1ccc(O)cc1	–	IC50 [1]: Not Active; IC50 (IL15-IL15 receptor [4]): Not Active
–	–	Cn1nc(Cc2nnc(SCCCCCCCC(=O)Nc3ccc(Cl)cc3Cl)o2)c2ccccc2c1=O	800 nM	–
100 nM	73 nM	Cn1c(Cc2nn(C)c(=O)c3ccccc23)nnc1SCCCCCCCC(=O)Nc1ccc(N=[N+]=[N-])cc1	1100 nM	Kd (Interleukin-15): 42400 nM
–	–	Cn1c(Cc2nn(C)c(=O)c3ccccc23)nnc1SCC(=O)Nc1ccc(F)cc1F	–	IC50 (IL15-IL15 receptor [4]): Not Active
–	–	Cn1nc(Cc2nnc(SCCCCCCCCCCC(=O)Nc3ccc(Cl)cc3Cl)o2)c2ccccc2c1=O	7500 nM	–
201 nM	204 nM	COc1ccc(NC(=O)CCCCCCCSc2nnc(Cc3nn(C)c(=O)c4ccccc34)n2C)cc1	3200 nM	Kd (Interleukin-15): 26000 nM
–	–	Cn1c(Cc2nn(C)c(=O)c3ccccc23)nnc1SCCCCCCCC(=O)Nc1ccccc1O	23000 nM	–
> 30000 nM	> 30000 nM	Cn1c(Cc2nn(C)c(=O)c3ccccc23)nnc1SCC(=O)NC12CC3CC(CC(C3)C1)C2	–	IC50 [1]: Not Active; IC50 (IL15-IL15 receptor [4]): Not Active
–	–	Cn1c(Cc2nn(C)c(=O)c3ccccc23)nnc1SCCCCCCCC(=O)Nc1cccc2ccccc12	1900 nM	–
360 nM	226 nM	COc1ccc(NC(=O)CCCCCCCSc2nnc(Cc3nn(C)c(=O)c4ccccc34)n2C)c(O)c1	1000 nM	Kd (Interleukin-15): 21200 nM; Kd (Interleukin-2): 12500 nM
–	–	CC(C)COc1ccc(NC(=O)CSc2nnc(Cc3nn(C)c(=O)c4ccccc34)n2C)cc1	30000 nM	–
–	–	Cn1c(Cc2nn(C)c(=O)c3ccccc23)nnc1SCCCCCCCCCCC(=O)Nc1cccc2ccccc12	8500 nM	–
40 nM	53 nM	CCCOc1ccc(NC(=O)CCCCCCCSc2nnc(Cc3nn(C)c(=O)c4ccccc34)n2C)cc1	900 nM	Kd (Interleukin-15): 19000 nM
–	–	Cn1c(Cc2nn(C)c(=O)c3ccccc23)nnc1SCc1cn(CCCCC(=O)Nc2ccc(Cl)cc2Cl)nn1	> 30000 nM	–
–	–	Cn1c(Cc2nn(C)c(=O)c3ccccc23)nnc1SCC(=O)Nc1ccccc1C(=O)O	–	IC50 [1]: Not Active; IC50 (IL15-IL15 receptor [4]): Not Active
–	–	CCOC(=O)c1ccccc1NC(=O)CSc1nnc(Cc2nn(C)c(=O)c3ccccc23)n1C	30000 nM	–
57 nM	43 nM	CCOC(=O)c1cccc(NC(=O)CCCCCCCSc2nnc(Cc3nn(C)c(=O)c4ccccc34)n2C)c1	600 nM	Kd (Interleukin-15): 21800 nM; Kd (Interleukin-2): 23100 nM
76 nM	69 nM	Cc1ccc(NC(=O)CCCCCCCSc2nnc(Cc3nn(C)c(=O)c4ccccc34)n2C)c(Cl)c1	1700 nM	Kd (Interleukin-15): 24100 nM
9110 nM	14100 nM	Cn1c(Cc2nn(C)c(=O)c3ccccc23)nnc1SCC(=O)Nc1ccc(Cl)cc1Cl	11600 nM	Kd (Interleukin-15): 48400 nM; Kd (Interleukin-2): 10500 nM
–	–	CCCOc1ccc(NC(=O)CSc2nnc(Cc3nn(C)c(=O)c4ccccc34)n2C)cc1	> 30000 nM	–
153 nM	160 nM	Cn1c(Cc2nn(C)c(=O)c3ccccc23)nnc1SCCCCCCCC(=O)Nc1ccc(Cl)cc1Cl	1100 nM	Kd (Interleukin-15): 19100 nM; Kd (Interleukin-2): 8000 nM
–	–	Cn1c(Cc2nn(C)c(=O)c3ccccc23)nnc1SCCCCCCCC(=O)Nc1ccc(O)cc1O	21000 nM	–
–	–	Cn1c(Cc2nn(C)c(=O)c3ccccc23)nnc1SCC(=O)Nc1ccc(I)cc1	–	IC50 [1]: Not Active; IC50 (IL15-IL15 receptor [4]): Not Active

— ChEMBL document CHEMBL4011646, “Discovery of a Small-Molecule Inhibitor of Interleukin 15: Pharmacophore-Based Virtual Screening and Hit Optimization” (J Med Chem, 2017)
